From ChEMBL document CHEMBL1137781, “Synthesis and preclinical evaluation of novel PET probes for P-glycoprotein function and expression” (J Med Chem, 2009)

How the values were obtained:
Details in all cases: in vivo
Spleen [1] = test: Biodistribution in Wistar rat spleen at 40+/-4 MBq, iv after 80 mins; format: ADME, organism-based
[2] = Biodistribution in Wistar rat trachea at 40+/-4 MBq, iv after 80 mins; format: ADME, organism-based
[3] = Biodistribution in 50 mg/kg cyclosporin A pretreated Wistar rat amygdala at 27+/-2 MBq, iv after 80 mins; format: ADME, organism-based; parameters: dose 50 mg/kg, route intravenous
Summary of the method: (§1)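 Male Wistar rats pretreated via tail vein with saline or cyclosporin A (50 mg/kg, commercial solution), then given the [11C] tracer via penile vein. After microPET scanning the anesthetized rats were killed. Tissues were excised and weighed, and blood was centrifuged into plasma and cells. γ counting with decay correction. Results as SUV (tissue MBq/g × body weight/injected dose).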

[4] = Biodistribution in 50 mg/kg cyclosporin A pretreated Wistar rat bulbus olfactorius at 27+/-2 MBq, iv after 80 mins; format: ADME, organism-based, Olfactory bulb; parameters: dose 50 mg/kg, route intravenous; summary of the method: as §1
Cerebellum = test: Biodistribution in 50 mg/kg cyclosporin A pretreated Wistar rat cerebellum at 27+/-2 MBq, iv after 80 mins; format: ADME, organism-based; parameters: dose 50 mg/kg, route intravenous; summary of the method: as §1
[5] = Biodistribution in 50 mg/kg cyclosporin A pretreated Wistar rat cingulate cortex at 27+/-2 MBq, iv after 80 mins; format: ADME, organism-based; parameters: dose 50 mg/kg, route intravenous; summary of the method: as §1
[6] = Biodistribution in 50 mg/kg cyclosporin A pretreated Wistar rat entorhinal cortex at 27+/-2 MBq, iv after 80 mins; format: ADME, organism-based; parameters: dose 50 mg/kg, route intravenous; summary of the method: as §1
[7] = Biodistribution in 50 mg/kg cyclosporin A pretreated Wistar rat frontal cortex at 27+/-2 MBq, iv after 80 mins; format: ADME, organism-based; parameters: dose 50 mg/kg, route intravenous
Hippocampus = test: Biodistribution in 50 mg/kg cyclosporin A pretreated Wistar rat hippocampus at 27+/-2 MBq, iv after 80 mins; format: ADME, organism-based; parameters: dose 50 mg/kg, route intravenous
[8] = Biodistribution in 50 mg/kg cyclosporin A pretreated Wistar rat medulla at 27+/-2 MBq, iv after 80 mins; format: ADME, organism-based, Medulla of organ; parameters: dose 50 mg/kg, route intravenous
[9] = Biodistribution in 50 mg/kg cyclosporin A pretreated Wistar rat parietal/temporal/occipital cortex at 27+/-2 MBq, iv after 80 mins; format: ADME, organism-based; parameters: dose 50 mg/kg, route intravenous
Pons = test: Biodistribution in 50 mg/kg cyclosporin A pretreated Wistar rat pons at 27+/-2 MBq, iv after 80 mins; format: ADME, organism-based; parameters: dose 50 mg/kg, route intravenous
Striatum = test: Biodistribution in 50 mg/kg cyclosporin A pretreated Wistar rat striatum at 27+/-2 MBq, iv after 80 mins; format: ADME, organism-based; parameters: dose 50 mg/kg, route intravenous
Bone = test: Biodistribution in 50 mg/kg cyclosporin A pretreated Wistar rat bone at 27+/-2 MBq, iv after 80 mins; format: ADME, organism-based, Bone element; parameters: dose 50 mg/kg, route intravenous; summary of the method: as §1
Colon = test: Biodistribution in 50 mg/kg cyclosporin A pretreated Wistar rat colon at 27+/-2 MBq, iv after 80 mins; format: ADME, organism-based; parameters: dose 50 mg/kg, route intravenous; summary of the method: as §1
Duodenum = test: Biodistribution in 50 mg/kg cyclosporin A pretreated Wistar rat duodenum at 27+/-2 MBq, iv after 80 mins; format: ADME, organism-based; parameters: dose 50 mg/kg, route intravenous; summary of the method: as §1
[10] = Biodistribution in 50 mg/kg cyclosporin A pretreated Wistar rat fat at 27+/-2 MBq, iv after 80 mins; format: ADME, organism-based, Adipose tissue; parameters: dose 50 mg/kg, route intravenous; summary of the method: as §1
Heart = test: Biodistribution in 50 mg/kg cyclosporin A pretreated Wistar rat heart at 27+/-2 MBq, iv after 80 mins; format: ADME, organism-based; parameters: dose 50 mg/kg, route intravenous
Ileum = test: Biodistribution in 50 mg/kg cyclosporin A pretreated Wistar rat ileum at 27+/-2 MBq, iv after 80 mins; format: ADME, organism-based; parameters: dose 50 mg/kg, route intravenous
Kidney = test: Biodistribution in 50 mg/kg cyclosporin A pretreated Wistar rat kidney at 27+/-2 MBq, iv after 80 mins; format: ADME, organism-based; parameters: dose 50 mg/kg, route intravenous
Liver = test: Biodistribution in 50 mg/kg cyclosporin A pretreated Wistar rat liver at 27+/-2 MBq, iv after 80 mins; format: ADME, organism-based; parameters: dose 50 mg/kg, route intravenous
Lung = test: Biodistribution in 50 mg/kg cyclosporin A pretreated Wistar rat lung at 27+/-2 MBq, iv after 80 mins; format: ADME, organism-based; parameters: dose 50 mg/kg, route intravenous
Muscle tissue = test: Biodistribution in 50 mg/kg cyclosporin A pretreated Wistar rat muscle at 27+/-2 MBq, iv after 80 mins; format: ADME, organism-based; parameters: dose 50 mg/kg, route intravenous
Pancreas = test: Biodistribution in 50 mg/kg cyclosporin A pretreated Wistar rat pancreas at 27+/-2 MBq, iv after 80 mins; format: ADME, organism-based; parameters: dose 50 mg/kg, route intravenous
Plasma = test: Biodistribution in 50 mg/kg cyclosporin A pretreated Wistar rat plasma at 27+/-2 MBq, iv after 80 mins; format: ADME, organism-based; parameters: dose 50 mg/kg, route intravenous
[11] = Biodistribution in 50 mg/kg cyclosporin A pretreated Wistar rat red blood cells at 27+/-2 MBq, iv after 80 mins; format: ADME, organism-based, Erythrocyte; parameters: dose 50 mg/kg, route intravenous
Spleen [12] = test: Biodistribution in 50 mg/kg cyclosporin A pretreated Wistar rat spleen at 27+/-2 MBq, iv after 80 mins; format: ADME, organism-based; parameters: dose 50 mg/kg, route intravenous
[13] = Biodistribution in 50 mg/kg cyclosporin A pretreated Wistar rat trachea at 27+/-2 MBq, iv after 80 mins; format: ADME, organism-based; parameters: dose 50 mg/kg, route intravenous

Compound COc1cc2c(cc1OC)CN(CCCC1CCCc3c(O[11CH3])cccc31)CC2 (stereo not drawn) has an SUV (Spleen [1]) of 1.64, an SUV [2] of 0.78 and an SUV [3] of 1.07. It also gave an SUV [4] of 0.84, an SUV (Cerebellum) of 0.99 and an SUV [5] of 0.88. For the same compound, the SUV [6] was 1.23, the SUV [7] was 1.06 and the SUV (Hippocampus) was 0.86. It also gave an SUV [8] of 1.14, an SUV [9] of 1.04 and an SUV (Pons) of 1.28. It also gave an SUV (Striatum) of 0.87, an SUV (Bone) of 0.26 and an SUV (Colon) of 1.81. The SUV (Duodenum) was 2.58, the SUV [10] was 0.31 and the SUV (Heart) was 0.34. For the same compound, the SUV (Ileum) was 1.1, the SUV (Kidney) was 1.47 and the SUV (Liver) was 2.67. It also gave an SUV (Lung) of 0.98, an SUV (Muscle tissue) of 0.26 and an SUV (Pancreas) of 2.91. The SUV (Plasma) was 0.32, the SUV [11] was 0.16 and the SUV (Spleen [12]) was 1.73. The SUV [13] was 0.74.
